# Results of several laboratories.
# Melanocortin receptor 5: Melanocortin receptor 5 (Mus musculus, UniProt P41149)
# GRM4: Metabotropic glutamate receptor 4 (GRM4, Homo sapiens, UniProt Q14833)
# Ppara: Peroxisome proliferator-activated receptor alpha (Ppara, Mus musculus, UniProt P23204)
SMILES,target,observed,mode,technique,EC50 [µM]
N=C(N)NCCC[C@H](NC(=O)[C@@H](N)CC(=O)O)C(=O)N[C@@H](Cc1ccccc1)C(=O)NCC(=O)O,Melanocortin receptor 5,reporter gene,agonist,,> 100
CCN(C(=O)C1CCN(S(=O)(=O)c2ccc3[nH]ncc3c2)CC1)[C@H](C)c1ccccc1,"Muscarinic acetylcholine receptor M4 (CHRM4, Homo sapiens, UniProt P08173)",calcium signal,agonist,,> 30
CSCC[C@H](N)C(=O)NCC(=O)N[C@@H](Cc1c[nH]cn1)C(=O)N[C@@H](Cc1ccccc1)C(=O)N[C@@H](CCCNC(=N)N)C(=O)N[C@@H](Cc1c[nH]c2ccccc12)C(=O)O,Melanocortin receptor 5,reporter gene,agonist,,4.43
COc1ccc(-c2nsc(NC(=O)[C@@H]3C[C@H]3C)c2C)cc1,GRM4,calcium signal,agonist,,> 25
Cc1nc(-c2ccc(C(F)(F)F)cc2)sc1C(=O)NCc1ccc(OC(C)(C)C(=O)O)cc1,Ppara,reporter gene,agonist,luciferase,0.098
CCCC[C@H](NC(=O)[C@@H](NC(=O)[C@@H](N)Cc1ccc(O)cc1)C(C)C)C(=O)NCC(=O)N[C@@H](Cc1c[nH]cn1)C(=O)N[C@@H](Cc1ccccc1)C(=O)N[C@@H](CCCN=C(N)N)C(=O)N[C@@H](Cc1c[nH]c2ccccc12)C(=O)N[C@@H](CC(=O)O)C(=O)N[C@@H](CCCN=C(N)N)C(=O)N[C@@H](Cc1ccccc1)C(=O)NCC(=O)O,Melanocortin receptor 5,reporter gene,agonist,,0.14
COC(=O)c1ccc(-n2c(C)cc(C(=O)CSc3ccc(NC(C)=O)cc3)c2C)cc1,GRM4,calcium signal,positive allosteric modulator,,3.31
C[C@@H]1NC(=O)[C@H](CCCNC(=N)N)NC(=O)[C@H](Cc2ccccc2)NC(=O)[C@H](Cc2ccccc2)NC(=O)[C@H](CCCNC(=N)N)NC(=O)[C@@H]2CCCN2C(=O)[C@H]2CCCN2C(=O)[C@H](Cc2ccccc2)NC1=O,Melanocortin receptor 5,reporter gene,agonist,,> 100
CC(C)(Oc1ccc(C(=O)c2ccc(Cl)cc2)cc1)C(=O)O,Ppara,reporter gene,agonist,luciferase,35.8
O=C(Nc1ccc(N2C(=O)c3ccccc3C2=O)c(Cl)c1)c1ncccc1Cl,"Metabotropic glutamate receptor 1 (GRM1, Homo sapiens, UniProt Q13255)",calcium signal,positive allosteric modulator,,1.26
